Most compounds without a hit are left out; they make up all but 3.2% or so of the library.
Mcl1 Bid PPI – disrupts binding of human Mcl-1 to Bid peptide. Q07820. TR-FRET Mcl-1/Bid-Dy647 peptide binding, 1536-well. inhibition, % at 21.7 µM. hit rate 0.97% among 220,000. AID 1021;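 active = compounds that cut the binding signal by more than half at the single screening dose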;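 also: His-tagged Mcl-1 with europium anti-His antibody binding Bid BH3 peptide; 0% = Mcl-1 plus peptide wells and 100% = peptide-only wells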
Mcl1 Noxa PPI – disrupts binding of human Mcl-1 to Noxa peptide; hit rate 1.5% among 220,000; TR-FRET Mcl-1/Noxa peptide binding, 2 h; inhibition, % at 21.7 µM;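 active = compounds that cut the protein-peptide binding signal by more than 50% relative to plate controls in a single-dose test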;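 also: His-tagged Mcl-1 with rhodamine Noxa BH3 peptide and terbium anti-His antibody; 0% = Mcl-1 plus Noxa peptide wells and 100% = peptide-only wells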
Mcl-1 Bim block – human Bim-Mcl-1 interaction inhibition; Bead-based flow cytometry, Bim peptide-Mcl-1 binding; inhibition, % at 10 µM; hit rate 0.1% among 190,000; in the data active = inhibition above about 40%;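 also: 0% = no compound tracer wells and 100% = peptide blocker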
Hck Nef HTS – blocks Nef-activated human Hck kinase. Recombinant Hck-YEEI plus Nef, Z-Lyte FRET kinase assay. inhibition, % at 20 µM. hit rate 0.68% among 220,000. AID 463187;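 active = Hck-Nef kinase inhibition above about 50%, limit read from the data; inactive = inhibition below that limit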;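 also: 0% = DMSO with Hck plus Nef and 100% = Hck alone without Nef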
Target sequence (P08631 whole entry, looked up): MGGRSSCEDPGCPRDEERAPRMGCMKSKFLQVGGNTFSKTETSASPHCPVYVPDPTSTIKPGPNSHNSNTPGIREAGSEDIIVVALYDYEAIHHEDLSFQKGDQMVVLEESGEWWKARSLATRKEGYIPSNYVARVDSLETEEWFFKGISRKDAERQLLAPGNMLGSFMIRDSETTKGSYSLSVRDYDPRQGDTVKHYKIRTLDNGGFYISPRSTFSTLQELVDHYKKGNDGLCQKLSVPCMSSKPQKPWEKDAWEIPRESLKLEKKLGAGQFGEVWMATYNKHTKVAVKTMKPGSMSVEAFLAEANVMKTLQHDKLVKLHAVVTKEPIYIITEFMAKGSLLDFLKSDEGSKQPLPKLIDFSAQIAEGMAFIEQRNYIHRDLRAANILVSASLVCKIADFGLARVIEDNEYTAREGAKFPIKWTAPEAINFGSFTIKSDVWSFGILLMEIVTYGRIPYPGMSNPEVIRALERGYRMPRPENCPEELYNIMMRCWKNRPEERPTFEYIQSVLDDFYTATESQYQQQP
Calb biofilm kill – mixtures killing C. albicans biofilm. AID 1242. inhibition, % at 7.6 µM. hit rate 0.02% among 120,000. C. albicans biofilm persisters + clotrimazole, fluorescence viability; primary screen in compound mixtures of four per well;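 also: compounds exposed to preformed 24 h biofilms for 48 h; 0% = untreated biofilm control and 100% = clotrimazole plus chlorhexidine kill blank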
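Test system: C. albicans CAF4-2 wild-type biofilms; buffer or medium: RPMI/MOPS medium, pH 7.0; schedule: 24 h biofilm formation, then 48 h compound exposure, 37 °C; detection: Alamar Blue fluorescence; measure: percent inhibition of biofilm viability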
14-3-3 Bad inh – disrupts binding of bovine 14-3-3 zeta to phospho-Bad peptide. hit rate 0.71% among 220,000. TR-FRET 14-3-3zeta/Dy647-pBad peptide displacement, 1 h. AID 781. P63103. inhibition, % at 21.7 µM;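 active = inhibition above about 70%, limit read from the data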;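 also: 0% = full 14-3-3 plus peptide FRET controls and 100% = background without 14-3-3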
The depositor's hits bear a star; [ ] = remark or other dose.

O=Cc1ccc2oc3nc4n(c(=O)c3c(=O)c2c1)CCCS4 was read as Mcl1 Bid PPI 38, Mcl1 Noxa PPI 73*, Mcl-1 Bim block 12, Hck Nef HTS 0 and 14-3-3 Bad inh 8.
`CCCCN(C)S(=O)(=O)c1ccc(C(=O)N=c2sc3cc(NC(C)=O)ccc3n2C)cc1` gave Mcl1 Bid PPI 70*, Mcl1 Noxa PPI 29, Mcl-1 Bim block -29, Hck Nef HTS 13, Calb biofilm kill -11 and 14-3-3 Bad inh 61.
For COc1cc(NC(=O)[C@@H](NC(=O)c2ccco2)C(C)C)c(OC)cc1NC(=O)c1ccccc1 the results were Mcl1 Bid PPI -24, Mcl1 Noxa PPI 11, Mcl-1 Bim block -4, Hck Nef HTS 27, Calb biofilm kill 8 and 14-3-3 Bad inh -29.
CCn1c(SCC(=O)Nc2nc(-c3ccc(C)cc3)cs2)nnc1-c1ccccc1 was read as Mcl1 Bid PPI 6, Mcl1 Noxa PPI -7, Mcl-1 Bim block -1, Hck Nef HTS 0 and 14-3-3 Bad inh 19.
For Oc1ccc(-c2nc3ccccc3s2)cc1 the results were Mcl1 Bid PPI -19, Mcl1 Noxa PPI 17, Hck Nef HTS 47, Calb biofilm kill 27 and 14-3-3 Bad inh 1.
COc1ccc(C(N)CCc2ccc(C)o2)cc1 (stereo not drawn) was read as Mcl1 Bid PPI -65, Mcl1 Noxa PPI 20, Mcl-1 Bim block 0, Hck Nef HTS 2 and 14-3-3 Bad inh 88*[fluorescence artefact?].
Screening COc1cccc(SCC2CSc3nc4ccccc4c(=O)n32)c1 (stereo not drawn) returned Mcl1 Bid PPI -25, Mcl1 Noxa PPI -2, Mcl-1 Bim block -2, Hck Nef HTS 23, Calb biofilm kill 8 and 14-3-3 Bad inh 5.
COc1cccc(OC)c1C(=O)N1CCN(Cc2ccccc2C(F)(F)F)CC1 was read as Mcl1 Bid PPI 43, Mcl1 Noxa PPI 26, Mcl-1 Bim block -5, Hck Nef HTS -1 and 14-3-3 Bad inh 84*.
For CCOc1ccc(CN2CCN(S(=O)(=O)c3ccc(NC(C)=O)cc3)CC2)cc1OC the results were Mcl1 Bid PPI 52*, Mcl1 Noxa PPI 5, Mcl-1 Bim block -3, Hck Nef HTS 0 and 14-3-3 Bad inh 34.
CSc1c(CC(=O)Nc2ccccc2C(F)(F)F)n(Cc2ccccc2)c2ccccc12 was read as Mcl1 Bid PPI 58*, Mcl1 Noxa PPI 10, Mcl-1 Bim block 7, Hck Nef HTS 1, Calb biofilm kill 26 and 14-3-3 Bad inh -5.
Screening Cc1ccc(S(=O)(=O)CCSc2cccc(C(=O)Nc3ccccc3C(=O)O)c2)cc1 returned Mcl1 Bid PPI -10, Mcl1 Noxa PPI 68*, Mcl-1 Bim block -1, Hck Nef HTS 0, Calb biofilm kill 19 and 14-3-3 Bad inh 7.
Screening COc1cc(/C=N/Nc2ccc(C(=O)O)cc2)ccc1O returned Mcl1 Bid PPI -51, Mcl1 Noxa PPI 63*, Mcl-1 Bim block 2, Hck Nef HTS 22, Calb biofilm kill -2 and 14-3-3 Bad inh 5.
For CCOc1cc(N2CCOCC2)c(OCC)cc1NC(=O)CN1CCN(Cc2ccc3c(c2)OCO3)CC1 the results were Mcl1 Bid PPI -23, Mcl1 Noxa PPI 15, Mcl-1 Bim block 0, Hck Nef HTS 11, Calb biofilm kill 15 and 14-3-3 Bad inh -10.
`CCOC(=O)Cc1csc(NC(=O)c2ccc(Br)o2)n1` gave Mcl1 Bid PPI -22, Mcl1 Noxa PPI 0, Mcl-1 Bim block -1, Hck Nef HTS 2 and 14-3-3 Bad inh 3.
For COc1ccc(N=Cc2c(O)n(-c3cccc(C)n3)c(=O)c3ccccc23)cc1 the results were Mcl1 Bid PPI -2, Mcl1 Noxa PPI 1, Mcl-1 Bim block 0, Hck Nef HTS -1, Calb biofilm kill 19 and 14-3-3 Bad inh 2.
`CCOC(=O)C1(CC)CC(CSc2nc3ccccc3[nH]2)OC1=O` (stereo not drawn) gave Mcl1 Bid PPI 39, Mcl1 Noxa PPI 5, Mcl-1 Bim block -5, Hck Nef HTS 1 and 14-3-3 Bad inh 72*.
For CC1(C)OC(=O)N(Cc2ccco2)C1(C)O (stereo not drawn) the results were Mcl1 Bid PPI 51*, Mcl1 Noxa PPI 7, Mcl-1 Bim block 1, Hck Nef HTS 1 and 14-3-3 Bad inh -2.
Cc1ccccc1-c1noc(-c2ccccc2C(=O)NCC2CCCO2)n1 (stereo not drawn) was read as Mcl1 Bid PPI 7, Mcl1 Noxa PPI -3, Hck Nef HTS 0, Calb biofilm kill 19 and 14-3-3 Bad inh -1.
For Brc1ccc(-c2nc(N/N=C/c3cccnc3)c3ccccc3n2)cc1 the results were Mcl1 Bid PPI 50, Mcl1 Noxa PPI 47, Mcl-1 Bim block -1, Hck Nef HTS -4 and 14-3-3 Bad inh 38.
`CCOC(=O)N1CCN(Cc2c(F)cccc2F)CC1` gave Mcl1 Bid PPI 52*, Mcl1 Noxa PPI 28, Mcl-1 Bim block -3, Hck Nef HTS -21 and 14-3-3 Bad inh 14.
For Cc1cc(=O)oc2cc3c(cc12)OCCN3 the results were Mcl1 Bid PPI -33, Mcl1 Noxa PPI 10, Mcl-1 Bim block -2, Hck Nef HTS 107* and 14-3-3 Bad inh -18.
For COc1ccc(OC)c(S(=O)(=O)Nc2cnc3ccccc3c2)c1 the results were Mcl1 Bid PPI -4, Mcl1 Noxa PPI 10, Mcl-1 Bim block -10, Hck Nef HTS 0 and 14-3-3 Bad inh -2.
Screening COC(=O)Cc1c(C)c2ccc(OC(=O)c3ccccc3)cc2oc1=O returned Mcl1 Bid PPI 20, Mcl1 Noxa PPI -2, Mcl-1 Bim block -2, Hck Nef HTS 56* and 14-3-3 Bad inh 12.
`Nc1ccc(N)c(C(=O)O)c1` gave Mcl1 Bid PPI 98*, Mcl1 Noxa PPI 92* and 14-3-3 Bad inh 96*.
COc1cccc(Nc2nc(-c3ccc(O)cc3)cs2)c1 was read as Mcl1 Bid PPI -19, Mcl1 Noxa PPI 32, Mcl-1 Bim block 0, Hck Nef HTS 2 and 14-3-3 Bad inh -7.
CCOC(=O)c1[nH]c(C)c(C(=O)OCC(=O)N2CCc3ccccc32)c1C was read as Mcl1 Bid PPI -24, Mcl1 Noxa PPI -6, Mcl-1 Bim block 0, Hck Nef HTS -21 and 14-3-3 Bad inh 6.

Assay outcomes (PubChem BioAssay)
